Compound activity: PubChem, Sanford-Burnham Center for Chemical Genomics
SUMO1 PPI mod – alters human SUMO1 binding to SIM partners | P63165 | SUMO1 binding to a labelled peptide, TR-FRET, 1 h | inhibition, % at 20 µM | 0.33% of 360,000 active | AID 602429; in the data active = inhibition above about 37%
STEP inh – inhibitors of human striatal-enriched phosphatase STEP | P54829 | recombinant STEP, OMFP fluorogenic substrate, fluorescence | inhibition, % at 20 µM | 0.25% of 360,000 active | AID 588621;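 active = inhibition at 20 µM, scaled per plate between control wells, above about 37%, limit read from the data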;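 also: 0% = DMSO with enzyme and substrate and 100% = substrate only without enzyme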
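Measure: Control-normalized % inhibition with plate pattern correction | Test system: STEP phosphatase, cell-free reaction | Medium: pH 6.0 Bis-Tris with DTT and Tween 20 | Technique: Fluorescence, 480/540 nm | Times: Reaction 20 min, ambient temperature | Doses: Single compound dose of 20 µM, 1% DMSO final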
LMPTP inh – LMPTP (human) inhibition; 0.22% of 360,000 active; recombinant LMPTP-A, OMFP fluorogenic substrate, fluorescence intensity; inhibition, % at 20 µM;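 active = compounds that cut the enzyme signal by at least half of the control window in the single-dose screen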;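 also: plate controls were DMSO wells with enzyme plus substrate for no effect and substrate without enzyme for full effect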
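Material: LMPTP-A; amount: 0.625 nM enzyme; doses: single 20 µM dose; times: reaction 50 min, room temperature, dark; technique: fluorescence intensity of OMFP turnover product; benchmarks: no-enzyme and uninhibited controls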
NadD block – NadD (S. aureus) enzyme inhibition; purified NadD enzyme, colorimetric absorbance read-out; inhibition, % at 20 µM; 0.78% of 360,000 active; in the data active = inhibition above about 26%
DNMT1 inh – inhibitors of human DNMT1; DNMT1 molecular beacon, Hinp1I cleavage, fluorescence; AID 588458; 0.83% of 360,000 active; inhibition (reported as % activation of signal), % at 10 µM; in the data active = inhibition above about 50%
Target sequence (P26358 504-1616 limits assumed): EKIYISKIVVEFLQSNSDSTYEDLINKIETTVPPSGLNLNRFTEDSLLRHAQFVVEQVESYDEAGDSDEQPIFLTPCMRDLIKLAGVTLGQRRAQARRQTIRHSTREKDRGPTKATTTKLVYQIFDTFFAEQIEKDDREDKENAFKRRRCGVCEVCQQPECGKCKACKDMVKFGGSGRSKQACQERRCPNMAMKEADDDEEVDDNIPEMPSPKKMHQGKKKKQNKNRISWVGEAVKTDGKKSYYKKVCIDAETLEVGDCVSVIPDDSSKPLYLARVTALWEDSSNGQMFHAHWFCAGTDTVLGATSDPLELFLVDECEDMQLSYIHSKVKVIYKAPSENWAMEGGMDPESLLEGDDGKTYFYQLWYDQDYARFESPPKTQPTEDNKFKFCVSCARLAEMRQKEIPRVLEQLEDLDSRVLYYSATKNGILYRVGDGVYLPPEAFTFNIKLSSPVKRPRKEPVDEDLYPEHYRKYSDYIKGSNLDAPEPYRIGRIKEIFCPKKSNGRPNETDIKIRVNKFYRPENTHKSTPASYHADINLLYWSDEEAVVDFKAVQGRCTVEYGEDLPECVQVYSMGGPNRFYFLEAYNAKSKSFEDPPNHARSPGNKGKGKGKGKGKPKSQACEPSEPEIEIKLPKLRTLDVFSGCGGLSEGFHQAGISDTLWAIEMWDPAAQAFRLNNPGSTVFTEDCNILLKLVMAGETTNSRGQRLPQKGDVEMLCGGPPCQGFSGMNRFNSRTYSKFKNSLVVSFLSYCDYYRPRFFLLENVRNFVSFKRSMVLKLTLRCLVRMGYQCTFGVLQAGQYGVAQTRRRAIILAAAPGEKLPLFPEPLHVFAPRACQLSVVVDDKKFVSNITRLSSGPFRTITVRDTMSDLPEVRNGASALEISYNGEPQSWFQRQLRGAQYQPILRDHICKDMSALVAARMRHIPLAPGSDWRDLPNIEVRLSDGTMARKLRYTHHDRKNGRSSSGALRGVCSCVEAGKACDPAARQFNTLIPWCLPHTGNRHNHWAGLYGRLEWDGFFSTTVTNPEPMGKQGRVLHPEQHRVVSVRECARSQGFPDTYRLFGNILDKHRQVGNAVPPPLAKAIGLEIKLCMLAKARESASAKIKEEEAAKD
Scp-1 inhibitor – Scp-1 (human) phosphatase inhibition. inhibition, % at 20 µM. Recombinant Scp1, phosphopeptide, malachite green phosphate absorbance. Q9GZU7. AID 493091. 0.88% of 340,000 active;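 active = inhibition above about 50% at 20 µM, limit read from the data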;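 also: plate controls were DMSO wells with enzyme for no effect and wells lacking enzyme for full effect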
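Test system: SCP-1 phosphatase catalytic domain, residues 76-261; measured by: colorimetric phosphate reagent with accelerator and stabiliser, absorbance at 630 nm; timing: enzyme reaction 45 min at room temperature, colour 5 min, stabilisation 30 min; also added: Phosphorylated 17-residue peptide substrate; compound dosing: one concentration, 20 µM, with 1.0% DMSO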
Scp-1 conf – confirmation of human Scp-1 phosphatase inhibitors; shares compounds with Scp-1 inhibitor; inhibition, % at 20 µM; 61% of 2,500 active; recombinant SCP-1 catalytic domain, phosphate release, malachite green absorbance; AID 540281;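 active = inhibition of at least 30% at 20 µM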;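 also: plate controls were DMSO with enzyme for no effect and buffer wells lacking enzyme for full effect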
MG interference – interferes with malachite green readout, flagging false Scp-1 hits; shares compounds with Scp-1 inhibitor; Colorimetric interference counterscreen, malachite green absorbance 630 nm; apparent inhibition (interference), % at 20 µM; 2,500 tested, under 10 active; AID 540313;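 active = inhibition of at least 30% at 20 µM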;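 also: compounds added after enzyme reaction finished so only phosphate colour detection is probed; plate controls were DMSO wells with completed Scp-1 reaction for no effect and substrate wells lacking enzyme for full effect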
Scp-1 Tm shift – validation of human Scp-1 inhibitors by thermal shift binding | shares compounds with Scp-1 inhibitor | Recombinant SCP1, Sypro Orange thermal shift Tm | thermal shift relative to vanadate control, % at 40 µM | 25% of 1,500 active | AID 540329;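 active = substances whose mean melting-temperature shift, as a percentage of the reference inhibitor's shift, reaches about 5.3%, limit read from the data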;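 also: 0% = Tm of DMSO wells and 100% = Tm with sodium orthovanadate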
Beacon interf DR – beacon fluorescence artifact, dose response counter-screen; shares compounds with DNMT1 inh; molecular beacon fluorescence, spectral interference counter-screen; IC50, µM; 200 tested, under 10 active
DNMT1 confirm – confirmation of human DNMT1 inhibitors. shares compounds with DNMT1 inh. DNMT1 molecular beacon HinP1I cleavage, fluorescence. inhibition, % at 10 µM. 8% of 2,300 active;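 active = average inhibition of at least 30% in the single-concentration confirmation test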
DNMT1 interf – shows spectral interference in the DNMT1 beacon assay; shares compounds with DNMT1 inh; DNMT1 molecular beacon spectral interference counterscreen, fluorescence 485/520; activation (fluorescence interference), % at 10 µM; 1% of 2,300 active;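 active = activation of at least 30% at 10 µM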;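 also: DNMT1 catalytic domain with a HinP1I cleavage step and a FAM/dabcyl DNA beacon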
STEP conf – confirmation of human STEP phosphatase inhibitors | inhibition, % at 20 µM | recombinant STEP, OMFP fluorogenic substrate, fluorescence | shares compounds with STEP inh | 32% of 520 active | AID 623866;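 also: 0% = enzyme with substrate plus DMSO and 100% = substrate without enzyme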
* marks the source's active call; other numbers are inactive results; nt = not tested or not shown. This is a sample that favours compounds with a hit; in the whole collection about 2.3% have one here. Unless noted, no rule for the calls is given here.

SMILES	SUMO1 PPI mod	STEP inh	LMPTP inh	NadD block	DNMT1 inh	Scp-1 inhibitor	Scp-1 conf	MG interference	Scp-1 Tm shift	STEP conf	others
O=C(O)CSc1sc(=S)sc1SCC(=O)O	-12.5	58.3*	0.6	0.6	-2.0	75.7*	10.0	-11.5	nt	13.7
COc1ccc(-c2cnnc(N/N=C/c3ccc(-c4ccc([N+](=O)[O-])cc4)o3)n2)cc1	-8.8	50.3*	57.2*	4.5	1.9	107.5*	49.2*	-4.9	4.2	5.0
COc1ccc(-n2nc(C(=O)NCC(=O)Nc3ccccn3)c3ccccc3c2=O)cc1Cl	4.3	48.1*	15.4	10.6	15.6	62.5*	42.8*	-9.3	-5.3	32.4*
CC(C)CNc1ncnc2c1ncn2[C@H]1CN(Cc2ccc(C(=O)O)cc2)C[C@@H](CO)O1	1.3	-2.1	-1.4	-1.5	-0.7	nt	nt	nt	nt	nt
COc1ccc(Cl)cc1NC(=O)COC(=O)CCNS(=O)(=O)c1cccs1	4.7	-2.1	-0.3	-3.2	-1.9	-4.7	nt	nt	nt	nt
CC(=O)Nc1cccc(-c2csc(C(O)c3cccc(Cl)c3)n2)c1 (configuration not stated)	-9.7	-2.9	-0.2	-8.5	-6.5	nt	nt	nt	nt	nt
COC1=CC(=O)OC(c2cccc(Cl)c2)C1 (configuration not stated)	-4.7	nt	-2.7	nt	nt	nt	nt	nt	nt	nt
CCc1cc(CNC(=O)c2ccc(OC3CCN(CCc4ccccc4)CC3)cc2)on1	4.2	92.5*	11.9	-7.1	20.6	74.5*	64.8*	4.8	-3.0	-6.8
O=C(N/N=C/C=C/c1ccc([N+](=O)[O-])cc1)c1cccs1	-3.6	96.3*	87.1*	5.2	96.9*	101.5*	91.2*	-6.2	6.4*	-5.4	DNMT1 confirm=11.1;DNMT1 interf=1.0
NS(=O)(=O)c1ccc(CCNC(=O)CCC(=O)c2cccs2)cc1	1.8	1.4	1.7	8.5	-26.5	5.8	nt	nt	nt	nt
C=CCOc1ccc(C=NNc2ccc(S(=O)(=O)Nc3ccccc3C(=O)O)cc2[N+](=O)[O-])cc1OC	69.2*	100.5*	100.1*	18.2	90.0*	70.6*	82.2*	-18.6	14.9*	nt	Beacon interf DR=>99;DNMT1 confirm=110.2*;DNMT1 interf=-12.4
COc1cccc(Nc2c(Nc3cccc(OC)c3)c(=O)c2=O)c1	16.2	97.1*	78.0*	6.5	66.8*	92.2*	68.2*	-10.9	1.9	22.8
CCOC(=O)[C@]12CCCC=C1N(Cc1ccccc1)C(=O)[C@H](CC(=O)N1CCCC1)C2	-6.5	nt	-2.2	nt	nt	nt	nt	nt	nt	nt
CC1=C(C(=O)OCc2ccccc2)C(c2cccc([N+](=O)[O-])c2)NC(=O)N1CCCCCC(=O)O (configuration not stated)	-7.8	0.4	-1.3	-4.6	5.9	-3.8	nt	nt	nt	nt
COc1cccc(-c2cc(C(=O)NCC3CCCO3)c3cc(C)cc(C)c3n2)c1 (configuration not stated)	-3.4	4.7	2.3	1.6	0.1	-4.5	nt	nt	nt	nt
CCN(CC)C(=O)c1cccc(-c2csc(C(NC(C)=O)c3ccc(F)c(F)c3)n2)c1 (configuration not stated)	-5.5	-0.3	-0.9	-1.9	-1.0	nt	nt	nt	nt	nt
